The source made the active and inactive calls.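 Rule for the calls: active = toxic dose over resistance-reversal dose ratio above 10, when the toxic dose is under 15 µM; inactive = the rest.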
System: Igrov ABCG2 cells + mitoxantrone, trypan blue viability, 3 d
Assay: restoration of mitoxantrone killing in ABCG2 cells, SAR follow-up, orthogonal assay for ABC transporter inhibitor project, Igrov cells, one SAR set (AID 2830)
Details: for CC50: measured here: toxicity without chemotherapeutic (TD50)
Outline: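 Also added: mitoxantrone as chemotherapeutic selective agent, fixed concentration / Test system: Igrove cells with ABCG2 / Input: 100,000 cells per mL / Dosing: compound at 1–100 µM / Times: 3-day compound exposure alongside mitoxantrone / Technique: trypan blue counts by microscopy / Read-out: compound concentration halving cell viability under mitoxantrone (CR50)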

SMILES	EC50	CC50 [µM]
COc1ccc(-c2nn(-c3ccccc3)cc2/C=C/C(=O)N2CCN(c3ccccn3)CC2)cc1	1.22 µM	> 100
COc1ccc(/C=N/NC(=O)c2cccnc2)cc1CN1CCN(c2ccc(F)cc2)CC1	8.71 µM (inactive)	15.4
CC1=NN(c2ccc([N+](=O)[O-])cc2)C(=O)/C1=C/N(C)C	54.4 µM (inactive)	78.4
O=[N+]([O-])c1ccc(Nc2nc(Cl)nc(NCCO)n2)cc1	55.5 µM (inactive)	> 100
Cc1cc(C)c(C#N)c(SCc2c(F)cccc2[N+](=O)[O-])n1	18.3 µM (inactive)	> 100
CNc1nc2cc([N+](=O)[O-])c([N+](=O)[O-])cc2nc1NC	5.77 µM (inactive)	7.32
CCOC(=O)c1cccc(NC(=O)c2cnc3ccccc3n2)c1	17.5 µM (inactive)	67.8
O=[N+]([O-])c1ccccc1-c1nc(-c2ccc(Br)o2)no1	15.6 µM (inactive)	23.2
COC(=O)c1ccc(C(C(=O)NC2CCCCC2)N(Cc2ccccc2)C(=O)Cc2cccs2)cc1 (stereo not given)	8.93 µM	> 100
CCN(CC)P(=O)(Nc1cccc(C(F)(F)F)c1)c1ccc(N(C)C)cc1NC(=O)c1ccco1 (stereo not given)	2.31 µM (inactive)	19.8
CCCCn1c(O)c(N=Nc2ccccn2)c2ccccc21	3.73 µM (inactive)	7.62
CCOC(=O)c1c(NC(=O)CSc2ncccn2)sc2c1CCN(Cc1ccccc1)C2	0.117 µM (inactive)	2.61
N#Cc1ccc(-c2ccc(OCC(=O)NCCc3ccccc3)cc2)cc1	4.73 µM	> 100
CCCCN(C)C1=CC2=CC(=C(C#N)C#N)CCC2CC1 (stereo not given)	5.77 µM	67.8
Cc1nc2cc(-c3cccc(F)c3)nn2c(N2CCN(C(=O)c3ccco3)CC2)c1C	0.419 µM	> 100
